Calb FLC – C. albicans growth inhibition with fluconazole, primary screen, CaCi-2 strain, Alamar Blue fluorescence | 0.57% of 300,000 active | C. albicans CaCi-2 (fluconazole-resistant clinical isolate) + fluconazole, 48 h | growth inhibition, % (no concentration beside the values);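 active means growth inhibition above about 58% in most replicates, limit read from the data, passing the limit was not always enough; inconclusive means exactly half the replicates above a set limit; inactive means most replicates below a set limit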;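 further: all wells also contain fluconazole at 8 µg/ml as a sub-toxic cotreatment; 0% = median of DMSO wells and 100% = median of geldanamycin control wells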
NLRP3 yeast inh – NALP3 inflammasome inhibitors in reconstituted yeast, primary screen, luminescence, uHTS; Yeast reconstituted NLRP3/ASC/caspase-1, beta-gal luminescence, 24 h; inhibition, % at 10 µM; 0.39% of 330,000 active;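 active means inhibition of 50% or more; inactive means inhibition below 50%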;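 further: plate controls were induced DMSO wells for no effect and uninduced yeast grown without galactose for full effect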
PolyA inhibitor – polyadenylation inhibitors in yeast reporter cells, primary screen, luminescence, S. cerevisiae; 0.02% of 300,000 active; activity score, % at 12 µM; S. cerevisiae SKY197-pL101 polyadenylation reporter, beta-gal luminescence; efflux-impaired pdr1/pdr3 knockout yeast; score 100 = 6 SD above DMSO; AID 1875, 2009;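 active means lowest replicate activity score at least 50, where 100 means six control SD above control mean; inconclusive means lowest score under 50 but half or more replicates reach 50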;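 further: yeast exposed to compound for 9 h at 30 °C; higher score means more reporter readthrough which indicates perturbed polyadenylation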
L major viab – Leishmania major promastigote growth inhibition, primary screen. Leishmania major promastigotes, resazurin fluorescence viability. inhibition, % at 10 µM. AID 1063, 2008. 9% of 200,000 active; in the data active means inhibition above about 50%;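 further: promastigotes grown with compound for 44 hours at 28 °C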
T cruzi inh – inhibitors of intracellular T. cruzi growth, primary screen, luminescence, NIH3T3 host cells; 1.4% of 300,000 active; T. cruzi beta-gal in NIH3T3, 90 h; AID 1885, 2009; inhibition, % (test concentration not listed);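 active means mean inhibition across valid replicates above about 55%, limit read from the data; inconclusive means mean below that limit but half or more replicates reach it; inactive means mean below it, under half of replicates reach it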;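 further: signal also drops with host cell toxicity which is not excluded here; 0% = plate median of DMSO wells and 100% = zero luminescence signal; higher percent means less beta-gal luminescence so fewer parasites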
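Material: NIH/3T3 host cells with β-galactosidase reporter T. cruzi; Input: 5,000 host fibroblasts per well; Medium: DMEM, 2% fetal bovine serum; Compound: 50 nL DMSO compound solution per well; Schedule: 3 h host attachment, then at least 90 h co-culture; Detection: luminescent β-galactosidase signal after 60 min lysis.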
NALP1 yeast inh – NALP1 inflammasome inhibitors in reconstituted yeast, colorimetric, S. cerevisiae, triplicate retest; S. cerevisiae NALP1/ASC/caspase-1 growth, X-gal OD620, 72 h; inhibition, % at 10 µM; 0.61% of 280,000 active; in the data active means inhibition mostly above about 24%, no sharp cut-off; inactive means mostly below about 32%
Active calls of the source: *. The sample as a whole holds a higher share of hits than the screen did.

`CC(C)(C)c1ccc(S(=O)(=O)O/N=C2/CCCCC2c2ccc([N+](=O)[O-])cc2[N+](=O)[O-])cc1` (stereo not given) gave Calb FLC -7.5, NLRP3 yeast inh 10.8, PolyA inhibitor 21.1, L major viab 52.8*, T cruzi inh 21.1 and NALP1 yeast inh 4.0.
`Clc1ccc(N2CCN(c3nc4nonc4nc3N3CCSCC3)CC2)nc1` gave Calb FLC -14.7, NLRP3 yeast inh -7.7, PolyA inhibitor -10.8, L major viab 30.3, T cruzi inh 23.6 and NALP1 yeast inh -6.1.
CCOc1ccc(N2C(=O)/C(=C\c3ccccc3OC)S(=O)(=O)C2c2cccc([N+](=O)[O-])c2)cc1 (stereo not given) was read as Calb FLC -5.0, NLRP3 yeast inh 11.7, PolyA inhibitor -37.3, L major viab 50.0*, T cruzi inh 2.0 and NALP1 yeast inh 13.8.
For Clc1ccc(OCCOCCN2CCc3ccccc3C2)c(Cl)c1 the results were Calb FLC 0.8, NLRP3 yeast inh 33.1, PolyA inhibitor -9.3, L major viab 88.0*, T cruzi inh 58.9* and NALP1 yeast inh 55.7*.
Screening CCN1C(=O)/C(=C\c2ccncc2)SC1=Nc1ccc(C)c(C)c1 returned Calb FLC 2.5, NLRP3 yeast inh 21.9, PolyA inhibitor 24.0, L major viab 51.9*, T cruzi inh 28.8 and NALP1 yeast inh 23.2.
`O=C1N/C(=N/N=C/c2ccccc2)SC1(c1ccccc1)c1ccccc1` gave Calb FLC -13.8, NLRP3 yeast inh 5.6, PolyA inhibitor -0.5, L major viab -6.7, T cruzi inh -13.0 and NALP1 yeast inh 7.8.
`Cc1cccc(CN2CCN(CC(=O)NCCCN3CCN(c4ccc(F)cc4)CC3)C2=O)c1` gave Calb FLC -1.5, NLRP3 yeast inh 0.7, PolyA inhibitor -11.6, L major viab 94.8*, T cruzi inh 17.6 and NALP1 yeast inh 15.6.
Screening CCC(C)(C)NC(=O)CN(C(=O)CCC(=O)Nc1ccccn1)c1ccc(F)c(Cl)c1 returned Calb FLC 3.5, NLRP3 yeast inh -1.4, PolyA inhibitor 13.8, L major viab 90.2*, T cruzi inh 1.8 and NALP1 yeast inh -0.8.
COc1ccc(-c2noc(CSc3nc(-c4ccccc4)cc(=O)[nH]3)n2)cc1 was read as Calb FLC 19.7, NLRP3 yeast inh 1.1, PolyA inhibitor 14.7, L major viab -5.8, T cruzi inh 18.9 and NALP1 yeast inh 39.7*.
`CCOC(=O)C1(CC2CC2)CCN(C(=O)c2cccnc2C)CC1` gave Calb FLC -23.4, NLRP3 yeast inh 0.7, PolyA inhibitor 7.7, L major viab -7.9, T cruzi inh -8.9 and NALP1 yeast inh 2.1.
Screening Cc1cccn2c(=O)c(C=O)c(N3CCSCC3)nc12 returned Calb FLC 0.5, NLRP3 yeast inh 5.2, PolyA inhibitor -7.8, T cruzi inh 10.1 and NALP1 yeast inh -0.4.
`COc1ccc(NC(=O)c2ccc(NC(=O)C(C)C)cc2)c([N+](=O)[O-])c1` gave Calb FLC 4.8, NLRP3 yeast inh 9.0, PolyA inhibitor 1.1, L major viab 27.8, T cruzi inh 1.9 and NALP1 yeast inh 24.1.
`CCC(C)n1c(-c2cccs2)nc2nc3ccccc3nc21` (stereo not given) gave Calb FLC 35.2, NLRP3 yeast inh 13.1, PolyA inhibitor 6.4, L major viab 67.0*, T cruzi inh 14.6 and NALP1 yeast inh 9.4.
O=C(Nc1ccccc1)c1cc2ccc3ccccc3c2s1 was read as Calb FLC 1.5, NLRP3 yeast inh 9.8, PolyA inhibitor 9.3 and T cruzi inh 18.0.
COc1cc(OC)c(/C=N/NC(=O)c2ccncc2)c(OC)c1 was read as Calb FLC 1.4, NLRP3 yeast inh -3.7, PolyA inhibitor 1.8, T cruzi inh 0.5 and NALP1 yeast inh -2.9.
`O=C(c1cc(-c2ccncc2)nc2ccccc12)N1CCOCC1` gave NLRP3 yeast inh 10.7.
For COc1cc(NC(=S)N2CCN(c3ccccn3)CC2)cc(OC)c1 the results were Calb FLC -4.1, NLRP3 yeast inh 7.3, PolyA inhibitor 1.8, L major viab -4.0, T cruzi inh 3.7 and NALP1 yeast inh 11.5.
`Cn1c(SCC(=O)c2c(N)n(C)c(=O)n(C)c2=O)nnc1-c1ccccc1` gave Calb FLC -5.8, NLRP3 yeast inh 8.4, PolyA inhibitor 16.7, L major viab 66.2*, T cruzi inh 6.2 and NALP1 yeast inh -6.0.
`COC(=O)[C@@]1(Cc2ccc(OC)cc2)[C@H]2c3cc(C(=O)N4CCCC4)n(Cc4ccc(OC)c(OC)c4)c3C[C@H]2CN1C(=O)c1ccccc1` gave L major viab 34.0 and NALP1 yeast inh 28.3.
`CN1CCN(c2cc3c(c4c2[nH]c2ccccc24)C(=O)CC(C)(C)C3)CC1` gave Calb FLC 101.0*, NLRP3 yeast inh 15.8, PolyA inhibitor -0.9, L major viab 95.0*, T cruzi inh 45.0 and NALP1 yeast inh -32.4.
For O=C(Nc1ccc2nc3n(c(=O)c2c1)CCCC3)c1cc([N+](=O)[O-])ccc1F the results were Calb FLC 2.3, NLRP3 yeast inh 48.5, PolyA inhibitor -11.8, L major viab 100.3*, T cruzi inh -36.5 and NALP1 yeast inh 46.0.
`Cc1oc2c(c1C(=O)NCc1cccnc1)C(=O)c1ccccc1C2=O` gave Calb FLC -13.3, NLRP3 yeast inh 39.7, PolyA inhibitor inconclusive, L major viab 100.3*, T cruzi inh 49.7 and NALP1 yeast inh 11.2.
O=C(NCc1ccco1)C1CCN(C(=O)c2cc3sccc3n2Cc2ccc(F)cc2)CC1 was read as Calb FLC 28.4, NLRP3 yeast inh 13.1, PolyA inhibitor -3.3, L major viab 79.3*, T cruzi inh 10.6 and NALP1 yeast inh 7.9.
For CN(C)C(CNC(=O)c1cc2ccccc2o1)c1ccco1 (stereo not given) the results were NLRP3 yeast inh 7.0.
Screening CCC(c1nnnn1CCc1ccccc1)N(Cc1ccco1)Cc1cc2cccc(C)c2[nH]c1=O (stereo not given) returned Calb FLC 9.3, NLRP3 yeast inh 10.0, PolyA inhibitor 1.5, L major viab 98.5*, T cruzi inh 43.6 and NALP1 yeast inh 13.1.
Screening COc1ccc(-c2ccccc2)cc1NCc1ccc(OC)c(OC)c1 returned Calb FLC -3.0, NLRP3 yeast inh 8.5, PolyA inhibitor -5.7, L major viab 98.5*, T cruzi inh 11.0 and NALP1 yeast inh 43.7.
Screening COc1ccc2nc(NC(=S)N(C)C)sc2c1 returned Calb FLC inconclusive, NLRP3 yeast inh 48.1, PolyA inhibitor -23.4, L major viab -1.8, T cruzi inh 60.0* and NALP1 yeast inh -13.6.
Screening CCN(c1ccccc1)S(=O)(=O)c1ccc(OC)c(NC(=O)Cc2ccc(F)cc2)c1 returned NLRP3 yeast inh 8.1.
For O=C(Nc1ccccc1)Nc1cccc(C(F)(F)F)c1 the results were Calb FLC inconclusive, NLRP3 yeast inh 23.0, PolyA inhibitor -6.9, L major viab -4.5, T cruzi inh 39.9 and NALP1 yeast inh -3.0.

Source: PubChem BioAssay (several laboratories)
